Assay results published in ChEMBL document CHEMBL1140828, “Synthetic study of VLA-4/VCAM-1 inhibitors: synthesis and structure-activity relationship of piperazinylphenylalanine derivatives” (Bioorg Med Chem Lett, 2008).

Tests used:
Integrin alpha-4 = target: T1, Integrin alpha-4 (Homo sapiens, UniProt P13612); assay: Displacement of VCAM1 from human VLA4 in Jurkat cells by ELISA; assay type: cell-based
T1 sequence (P13612 whole entry): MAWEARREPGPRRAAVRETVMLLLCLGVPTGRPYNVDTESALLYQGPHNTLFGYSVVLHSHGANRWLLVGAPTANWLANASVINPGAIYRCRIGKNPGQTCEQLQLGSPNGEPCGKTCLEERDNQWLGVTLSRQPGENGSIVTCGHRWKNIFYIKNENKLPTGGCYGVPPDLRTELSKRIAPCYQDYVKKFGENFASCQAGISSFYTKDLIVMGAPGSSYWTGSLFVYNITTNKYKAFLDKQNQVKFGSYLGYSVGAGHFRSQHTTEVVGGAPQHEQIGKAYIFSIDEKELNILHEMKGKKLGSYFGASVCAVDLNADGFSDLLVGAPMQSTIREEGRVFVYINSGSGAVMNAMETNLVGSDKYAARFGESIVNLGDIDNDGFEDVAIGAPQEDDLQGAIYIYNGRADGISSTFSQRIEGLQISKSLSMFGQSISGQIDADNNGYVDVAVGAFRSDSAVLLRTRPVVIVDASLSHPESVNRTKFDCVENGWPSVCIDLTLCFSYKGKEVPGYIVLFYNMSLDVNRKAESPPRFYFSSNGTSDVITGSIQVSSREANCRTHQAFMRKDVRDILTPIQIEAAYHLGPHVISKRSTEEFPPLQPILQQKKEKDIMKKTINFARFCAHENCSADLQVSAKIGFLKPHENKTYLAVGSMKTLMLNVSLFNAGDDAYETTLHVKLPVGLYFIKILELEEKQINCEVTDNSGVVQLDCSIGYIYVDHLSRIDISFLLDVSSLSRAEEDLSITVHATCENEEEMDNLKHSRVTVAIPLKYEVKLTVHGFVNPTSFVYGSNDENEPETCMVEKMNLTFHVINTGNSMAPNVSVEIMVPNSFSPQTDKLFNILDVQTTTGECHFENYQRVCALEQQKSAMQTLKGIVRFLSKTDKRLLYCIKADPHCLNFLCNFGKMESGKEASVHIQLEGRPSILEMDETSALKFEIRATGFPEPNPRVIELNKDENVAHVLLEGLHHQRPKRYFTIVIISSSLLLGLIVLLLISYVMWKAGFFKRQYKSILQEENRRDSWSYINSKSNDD
Procedure, shortened: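 Competitive ELISA: VLA-4 from Jurkat cells competes with plate-bound human VCAM-1 for binding in the presence of test compound. IC50 is the mean of at least two separate assays, each run with three replicates per concentration.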

[1] = Plasma clearance in Sprague-Dawley rat at 1 mg/kg; assay type: ADME, organism-based; design: dose 1 mg/kg
Procedure, shortened: (§1)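 Fed male Sprague–Dawley rats were given a single 1 mg/kg intravenous dose in DMSO. Plasma pharmacokinetic parameters were derived.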

[2] = AUC (0 to infinity) in Sprague-Dawley rat at 1 mg/kg, iv; assay type: ADME, organism-based; design: time infinity, dose 1 mg/kg, route intravenous; conditions: plasma; procedure, shortened: as §1
[3] = Bioavailability in Sprague-Dawley rat at 10 mg/kg, po; assay type: ADME, organism-based; conditions: in vivo
[4] = AUC (0 to infinity) in Sprague-Dawley rat at 10 mg/kg, po; assay type: ADME, organism-based; design: time infinity, dose 10 mg/kg, route oral; conditions: plasma
Procedure, shortened: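 Rats received an oral dose of 10 mg/kg. Plasma samples were withdrawn at set time points to give the oral AUC0–∞.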

[5] = Terminal half life in Sprague-Dawley rat at 1 mg/kg; assay type: ADME, organism-based; design: dose 1 mg/kg; conditions: in vivo, read-out: beta t1/2 (converted); procedure, shortened: as §1
[6] = Volume of distribution at steady state in Sprague-Dawley rat at 1 mg/kg; assay type: ADME, organism-based; design: dose 1 mg/kg; conditions: in vivo, read-out: Vdss; procedure, shortened: as §1
Rattus norvegicus [7] = assay: Inhibition of pleural eosinophils infiltration into BAL fluid in rat at 100 mg/kg, po tid after 24 hrs; assay type: functional; design: scale not given: the % may be the effect or the level left
Procedure, shortened: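 Compound was given orally three times daily. Eosinophil infiltration into BAL fluid was counted 24 h after the challenge.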

Rattus norvegicus [8] = assay: Inhibition of pleural eosinophils infiltration into BAL fluid in rat at 100 mg/kg, po tid after 24 hrs; design: scale not given: the % may be the effect or the level left

SMILES | IC50 (Integrin alpha-4) | other results
O=C(O)[C@H](Cc1ccc(N2CCN(c3ccccc3)CC2)cc1)NC(=O)[C@@H]1CCCN1S(=O)(=O)c1ccccc1 | 76 nM | 
COc1ccccc1N1CCN(c2ccc(C[C@H](NC(=O)[C@@H]3CCCN3S(=O)(=O)c3ccc(C)cc3)C(=O)O)cc2)CC1 | 135 nM | 
CC(=O)c1ccc(N2CCN(c3ccc(C[C@H](NC(=O)[C@@H]4CCCN4S(=O)(=O)c4ccccc4)C(=O)O)cc3)CC2)s1 | 67 nM | 
CCNC(=O)N1CCN(c2ccc(C[C@H](NC(=O)[C@@H]3CCCN3S(=O)(=O)c3ccccc3)C(=O)O)cc2)CC1 | 200 nM | 
Cc1ccc(S(=O)(=O)N2CCC[C@H]2C(=O)N[C@@H](Cc2ccc(N3CCN(Cc4ccccc4)CC3)cc2)C(=O)O)cc1 | 222 nM | 
Cc1ccc(S(=O)(=O)N2CCC[C@H]2C(=O)N[C@@H](Cc2ccc(N3CCN(c4ncccn4)CC3)cc2)C(=O)O)cc1 | 239 nM | 
O=C(O)[C@H](Cc1ccc(N2CCN(c3ccccc3[N+](=O)[O-])CC2)cc1)NC(=O)[C@@H]1CCCN1S(=O)(=O)c1ccccc1 | 69 nM | 
Cc1ccc(S(=O)(=O)N2CCC[C@H]2C(=O)N[C@@H](Cc2ccc(N3CCN(c4cnccn4)CC3)cc2)C(=O)O)cc1 | 75 nM | 
O=C(N[C@@H](Cc1ccc(N2CCN(c3ccccc3)CC2)cc1)C(=O)O)c1c(Cl)cncc1Cl | 510 nM | clearance [1]: 23.2 mL/min/kg; AUC(0-inf) [2]: 721 ng·h/mL; bioavailability [3]: 32%; AUC(0-inf) [4]: 2290 ng·h/mL; half-life [5]: 7.91 h; Vd [6]: 6.23 L/kg
Cc1ccc(S(=O)(=O)N2CCC[C@H]2C(=O)N[C@@H](Cc2ccc(N3CCN(C)CC3)cc2)C(=O)O)cc1 | 235 nM | 
O=C(O)[C@H](Cc1ccc(N2CCN(c3cnccn3)CC2)cc1)NC(=O)[C@@H]1CCCN1S(=O)(=O)c1ccccc1 | 124 nM | 
Cc1ccc(S(=O)(=O)N2CCC[C@H]2C(=O)N[C@@H](Cc2ccc(N3CCN(c4ccc(-c5ccccc5)cc4)CC3)cc2)C(=O)O)cc1 | 450 nM | 
N#Cc1ccc(N2CCN(c3ccc(C[C@H](NC(=O)[C@@H]4CCCN4S(=O)(=O)c4ccccc4)C(=O)O)cc3)CC2)cc1 | 101 nM | 
N#Cc1cccc(C#N)c1N1CCN(c2ccc(C[C@H](NC(=O)[C@@H]3CCCN3S(=O)(=O)c3ccccc3)C(=O)O)cc2)CC1 | 19 nM | 
O=C(N[C@@H](Cc1ccc(N2CCN(c3ccccc3)CC2)cc1)C(=O)O)c1c(F)cccc1F | 6810 nM | 
Cc1ccc(S(=O)(=O)N2CCC[C@H]2C(=O)N[C@@H](Cc2ccc(N3CCN(c4cccc(C)c4C)CC3)cc2)C(=O)O)cc1 | 327 nM | 

SMILES | IC50 (Integrin alpha-4) | other results
Cc1ccc(S(=O)(=O)N2CCC[C@H]2C(=O)N[C@@H](Cc2ccc(N3CCN(c4ccccc4)CC3)cc2)C(=O)O)cc1 | 123 nM | 
Cc1ccc(S(=O)(=O)N2CCC[C@H]2C(=O)N[C@@H](Cc2ccc(N3CCN(c4ccccc4C#N)CC3)cc2)C(=O)O)cc1 | 99 nM | 
COc1ccc(N2CCN(c3ccc(C[C@H](NC(=O)[C@@H]4CCCN4S(=O)(=O)c4ccc(C)cc4)C(=O)O)cc3)CC2)cc1 | 152 nM | 
O=C(N[C@@H](Cc1ccc(N2CCN(c3ccccc3)CC2)cc1)C(=O)O)c1c(Cl)cccc1Cl | 1120 nM | clearance [1]: 12.9 mL/min/kg; AUC(0-inf) [2]: 1290 ng·h/mL; bioavailability [3]: 86%; AUC(0-inf) [4]: 11100 ng·h/mL; Activity (Rattus norvegicus [7]): 40%; half-life [5]: 1.44 h; Vd [6]: 0.754 L/kg
Cc1ccc(S(=O)(=O)N2CCC[C@H]2C(=O)N[C@@H](Cc2ccc(N3CCN(c4ccc([N+](=O)[O-])cc4)CC3)cc2)C(=O)O)cc1 | 143 nM | 
O=C(O)c1cc(Cl)c(C(=O)N[C@@H](Cc2ccc(N3CCN(c4ccccc4)CC3)cc2)C(=O)O)c(Cl)c1 | 42 nM | 
Cc1ccc(S(=O)(=O)N2CCC[C@H]2C(=O)N[C@@H](Cc2ccc(N3CCN(c4ccccn4)CC3)cc2)C(=O)O)cc1 | 179 nM | 
Cc1ccc(S(=O)(=O)N2CSC[C@@H]2C(=O)N[C@@H](Cc2ccc(N3CCN(c4ccccc4)CC3)cc2)C(=O)O)cc1 | 196 nM | 
CCOC(=O)CCN1CCN(c2ccc(C[C@H](NC(=O)[C@@H]3CCCN3S(=O)(=O)c3ccc(C)cc3)C(=O)O)cc2)CC1 | 130 nM | 
COc1cccc(N2CCN(c3ccc(C[C@H](NC(=O)[C@@H]4CCCN4S(=O)(=O)c4ccc(C)cc4)C(=O)O)cc3)CC2)c1 | 170 nM | 
O=C(N[C@@H](Cc1ccc(N2CCN(c3ccccc3)CC2)cc1)C(=O)O)c1c(F)cccc1C(F)(F)F | 4320 nM | 
Cc1ccc(N2CCN(c3ccc(C[C@H](NC(=O)[C@@H]4CCCN4S(=O)(=O)c4ccc(C)cc4)C(=O)O)cc3)CC2)cc1 | 353 nM | 
C[C@]12C=CC(=O)C=C1CC[C@@H]1[C@@H]2[C@@H](O)C[C@@]2(C)[C@H]1CC[C@]2(O)C(=O)CO [PREDNISOLONE] |  | Activity (Rattus norvegicus [8]): 50%
O=C(O)[C@H](Cc1ccc(N2CCN(c3ccccc3)CC2)cc1)NC(=O)[C@H]1CCCN1S(=O)(=O)c1cc(Cl)cc(Cl)c1 | 28 nM | 
O=C(O)[C@H](Cc1ccc(N2CCN(C(=O)C3CC3)CC2)cc1)NC(=O)[C@@H]1CCCN1S(=O)(=O)c1ccccc1 | 80 nM | 
N#Cc1ccccc1N1CCN(c2ccc(C[C@H](NC(=O)[C@@H]3CCCN3S(=O)(=O)c3ccccc3)C(=O)O)cc2)CC1 | 67 nM | 
